Reference: ChEMBL document CHEMBL1212764, “Antimicrobial resistance in Haemophilus influenzae respiratory tract isolates in Korea: results of a nationwide acute respiratory infections surveillance” (2010)
Values after ≈ are worked out from the molar mass of the structure shown.

Tests used:
Type in all cases: functional
Haemophilus influenzae [1] = test: Antimicrobial activity against Haemophilus influenzae isolate by broth microdilution method
Method in brief: (§1)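 Broth microdilution MIC in freshly prepared Haemophilus test medium per 2008 CLSI guidelines; H. influenzae ATCC 49247 and ATCC 49766 as control strains. Isolates from outpatient nasal aspirates (no prior antibiotics), cultured on blood agar with S. aureus streak and chocolate agar. PBP3 substitutions deduced from ftsI sequencing against the Rd strain; β-lactamase genes (TEM-1, ROB-1) detected by PCR.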

Haemophilus influenzae [2] = test: Antimicrobial activity against Beta-lactamase-positive, ampicillin-cluvulanate-resistant Haemophilus influenzae by broth microdilution method; method in brief: as §1
Haemophilus influenzae [3] = test: Antimicrobial activity against Beta-lactamase-negative, ampicillin-resistant Haemophilus influenzae by broth microdilution method; method in brief: as §1
Haemophilus influenzae [4] = test: Antimicrobial activity against beta-lactamase-negative, ampicillin-sensitive Haemophilus influenzae by broth microdilution method; method in brief: as §1
Haemophilus influenzae [5] = test: Antimicrobial activity against Beta-lactamase-positive, ampicillin-resistant Haemophilus influenzae by broth microdilution method; method in brief: as §1
Haemophilus influenzae [6] = test: Antimicrobial activity against Beta-lactamase-positive, ampicillin-cluvulanate-resistant Haemophilus influenzae with Asp350Asn, Met377Ile, Gly490Glu, Ala502Val, Asn526Lys substitutions in penicillin-binding protein 3 by broth microdilution method; method in brief: as §1
Haemophilus influenzae [7] = test: Antimicrobial activity against Beta-lactamase-negative, ampicillin-resistant Haemophilus influenzae with Asp350Asn, Met377Ile, Asn526Lys substitutions in penicillin-binding protein 3 by broth microdilution method; method in brief: as §1
Haemophilus influenzae [8] = test: Antimicrobial activity against Beta-lactamase-positive, ampicillin-cluvulanate-resistant Haemophilus influenzae with Ile449Val, Asn526Lys substitutions in penicillin-binding protein 3 by broth microdilution method; method in brief: as §1
Haemophilus influenzae [9] = test: Antimicrobial activity against Beta-lactamase-negative, ampicillin-resistant Haemophilus influenzae with penicillin-binding protein 3 by broth microdilution method; method in brief: as §1
Haemophilus influenzae [10] = test: Antimicrobial activity against Beta-lactamase-negative, ampicillin-resistant Haemophilus influenzae with Gly490Glu, Asn526Lys substitutions in penicillin-binding protein 3 by broth microdilution method; method in brief: as §1
Haemophilus influenzae [11] = test: Antimicrobial activity against Beta-lactamase-negative, ampicillin-resistant Haemophilus influenzae with Asp350Asn, Met377Ile, Gly490Glu, Asn526Lys substitutions in penicillin-binding protein 3 by broth microdilution method; method in brief: as §1
Haemophilus influenzae [12] = test: Antimicrobial activity against Beta-lactamase-positive, ampicillin-cluvulanate-resistant Haemophilus influenzae with Asp350Asn, Met377Ile, Ala502Val, Asn526Lys substitutions in penicillin-binding protein 3 by broth microdilution method; method in brief: as §1
Haemophilus influenzae [13] = test: Antimicrobial activity against Beta-lactamase-positive, ampicillin-cluvulanate-resistant Haemophilus influenzae with Asp350Asn, Met377Ile, Ser385Thr, Asn526Lys substitutions in penicillin-binding protein 3 by broth microdilution method; method in brief: as §1
Haemophilus influenzae [14] = test: Antimicrobial activity against Beta-lactamase-negative, ampicillin-resistant Haemophilus influenzae with Asp350Asn, Met377Ile, Ala502Val, Asn526Lys substitutions in penicillin-binding protein 3 by broth microdilution method; method in brief: as §1
Haemophilus influenzae [15] = test: Antimicrobial activity against Beta-lactamase-positive, ampicillin-cluvulanate-resistant Haemophilus influenzae with Ala502Val, Asn526Lys substitutions in penicillin-binding protein 3 by broth microdilution method; method in brief: as §1
Haemophilus influenzae [16] = test: Antimicrobial activity against Beta-lactamase-negative, ampicillin-resistant Haemophilus influenzae with Ile449Val, Ala502Thr, Asn526Lys substitutions in penicillin-binding protein 3 by broth microdilution method; method in brief: as §1
Haemophilus influenzae [17] = test: Antimicrobial activity against Beta-lactamase-negative, ampicillin-resistant Haemophilus influenzae with Asp350Asn, Met377Ile, Gly490Glu, Ala502Val, Asn526Lys substitutions in penicillin-binding protein 3 by broth microdilution method; method in brief: as §1
Haemophilus influenzae [18] = test: Antimicrobial activity against Beta-lactamase-positive, ampicillin-cluvulanate-resistant Haemophilus influenzae with Asp350Asn, Ser357Asp, Met377Ile, Ser385Thr, Arg517His substitutions in penicillin-binding protein 3 by broth microdilution method; method in brief: as §1
Haemophilus influenzae [19] = test: Antimicrobial activity against Beta-lactamase-negative, ampicillin-resistant Haemophilus influenzae with Ile449Val, Asn526Lys substitutions in penicillin-binding protein 3 by broth microdilution method; method in brief: as §1
Haemophilus influenzae [20] = test: Antimicrobial activity against Beta-lactamase-negative, ampicillin-resistant Haemophilus influenzae with Asp350Asn, Ser357Asp, Met377Ile, Ser385Thr, Arg517His substitutions in penicillin-binding protein 3 by broth microdilution method; method in brief: as §1
Haemophilus influenzae [21] = test: Antimicrobial activity against Beta-lactamase-negative, ampicillin-resistant Haemophilus influenzae with Asp350Asn, Ser357Asp, Met377Ile, Ser385Thr, Ala502Thr, Asn526Lys substitutions in penicillin-binding protein 3 by broth microdilution method; method in brief: as §1
Haemophilus influenzae [22] = test: Antimicrobial activity against Beta-lactamase-positive, ampicillin-cluvulanate-resistant Haemophilus influenzae with Asp350Asn, Ala437Ser substitutions in penicillin-binding protein 3 by broth microdilution method; method in brief: as §1
Haemophilus influenzae [23] = test: Antimicrobial activity against Beta-lactamase-negative, ampicillin-resistant Haemophilus influenzae with Asp350Asn, Ser357Asp, Ser385Thr, Leu389Phe, Ala502Thr, Asn526Lys substitutions in penicillin-binding protein 3 by broth microdilution method; method in brief: as §1
Haemophilus influenzae [24] = test: Antimicrobial activity against Beta-lactamase-negative, ampicillin-resistant Haemophilus influenzae with Ala502Val, Asn526Lys substitutions in penicillin-binding protein 3 by broth microdilution method; method in brief: as §1
Haemophilus influenzae [25] = test: Antimicrobial activity against Beta-lactamase-positive, ampicillin-cluvulanate-resistant Haemophilus influenzae with Asp350Asn, Ala502Thr, Asn526Lys substitutions in penicillin-binding protein 3 by broth microdilution method; method in brief: as §1
Haemophilus influenzae [26] = test: Antimicrobial activity against Beta-lactamase-negative, ampicillin-resistant Haemophilus influenzae with Ser311Pro, Ala502Thr, Asn526Lys substitutions in penicillin-binding protein 3 by broth microdilution method; method in brief: as §1
Haemophilus influenzae [27] = test: Antimicrobial activity against Beta-lactamase-negative, ampicillin-resistant Haemophilus influenzae with Asp350Asn, Ser357Asp, Met377Ile, Ser385Thr, Leu389Phe, substitutions in penicillin-binding protein 3 by broth microdilution method; method in brief: as §1
Haemophilus influenzae [28] = test: Antimicrobial activity against Beta-lactamase-positive, ampicillin-cluvulanate-resistant Haemophilus influenzae with Asp350Asn, Ser357Asp, Ala437Ser, Ala502Thr, Asn526Lys substitutions in penicillin-binding protein 3 by broth microdilution method; method in brief: as §1
Haemophilus influenzae [29] = test: Antimicrobial activity against Beta-lactamase-positive, ampicillin-cluvulanate-resistant Haemophilus influenzae with Asp350Asn, Met377Ile, Asn526Lys substitutions in penicillin-binding protein 3 by broth microdilution method; method in brief: as §1
Haemophilus influenzae [30] = test: Antimicrobial activity against Beta-lactamase-positive, ampicillin-cluvulanate-resistant Haemophilus influenzae with Ala368Thr, Ala502Thr, Asn526Lys substitutions in penicillin-binding protein 3 by broth microdilution method; method in brief: as §1

`N[C@@H](C(=O)N[C@@H]1C(=O)N2C(C(=O)O)=C(Cl)CS[C@H]12)c1ccccc1` [CEFACLOR ANHYDROUS] showed an MIC50 (Haemophilus influenzae [1]) of 8 µg/mL (≈ 21.8 µM), an MIC90 (Haemophilus influenzae [1]) of 32 µg/mL (≈ 87 µM) and an MIC50 (Haemophilus influenzae [2]) of 8 µg/mL (≈ 21.8 µM). The MIC90 (Haemophilus influenzae [2]) was 64 µg/mL (≈ 174 µM), the MIC50 (Haemophilus influenzae [3]) was 8 µg/mL (≈ 21.8 µM) and the MIC90 (Haemophilus influenzae [3]) was 32 µg/mL (≈ 87 µM). For the same compound, the MIC50 (Haemophilus influenzae [4]) was 8 µg/mL (≈ 21.8 µM), the MIC90 (Haemophilus influenzae [4]) was 16 µg/mL (≈ 43.5 µM) and the MIC50 (Haemophilus influenzae [5]) was 8 µg/mL (≈ 21.8 µM). For the same compound, the MIC90 (Haemophilus influenzae [5]) was 32 µg/mL (≈ 87 µM).

In the case of `CC[C@H]1OC(=O)[C@H](C)[C@@H](O[C@H]2C[C@@](C)(OC)[C@@H](O)[C@H](C)O2)[C@H](C)[C@@H](O[C@@H]2O[C@H](C)C[C@H](N(C)C)[C@H]2O)[C@](C)(OC)C[C@@H](C)C(=O)[C@H](C)[C@@H](O)[C@]1(C)O` [CLARITHROMYCIN], the MIC50 (Haemophilus influenzae [1]) is reported as 8 µg/mL (≈ 10.7 µM), the MIC90 (Haemophilus influenzae [1]) is reported as 16 µg/mL (≈ 21.4 µM) and the MIC50 (Haemophilus influenzae [2]) is reported as 8 µg/mL (≈ 10.7 µM). It also gave an MIC90 (Haemophilus influenzae [2]) of 16 µg/mL (≈ 21.4 µM), an MIC50 (Haemophilus influenzae [3]) of 8 µg/mL (≈ 10.7 µM) and an MIC90 (Haemophilus influenzae [3]) of 32 µg/mL (≈ 42.8 µM). It also gave an MIC50 (Haemophilus influenzae [4]) of 8 µg/mL (≈ 10.7 µM), an MIC90 (Haemophilus influenzae [4]) of 16 µg/mL (≈ 21.4 µM) and an MIC50 (Haemophilus influenzae [5]) of 8 µg/mL (≈ 10.7 µM). The MIC90 (Haemophilus influenzae [5]) was 16 µg/mL (≈ 21.4 µM).

`CC1(C)S[C@@H]2[C@H](NC(=O)[C@H](N)c3ccccc3)C(=O)N2[C@H]1C(=O)O` [AMPICILLIN] gave an MIC50 (Haemophilus influenzae [1]) of 16 µg/mL (≈ 45.8 µM), an MIC90 (Haemophilus influenzae [1]) of 256 µg/mL (≈ 733 µM) and an MIC (Haemophilus influenzae [6]) of 230 µg/mL (≈ 658 µM). The MIC (Haemophilus influenzae [7]) was 4 µg/mL (≈ 11.4 µM), the MIC (Haemophilus influenzae [8]) was 512 µg/mL (≈ 1470 µM) and the MIC (Haemophilus influenzae [9]) was 2 µg/mL (≈ 5.72 µM). It also gave an MIC (Haemophilus influenzae [10]) of 4 µg/mL (≈ 11.4 µM), an MIC (Haemophilus influenzae [11]) of 4 µg/mL (≈ 11.4 µM) and an MIC50 (Haemophilus influenzae [2]) of 256 µg/mL (≈ 733 µM). The MIC90 (Haemophilus influenzae [2]) was > 512 µg/mL, the MIC (Haemophilus influenzae [12]) was 230 µg/mL (≈ 658 µM) and the MIC (Haemophilus influenzae [13]) was 288 µg/mL (≈ 824 µM). The MIC (Haemophilus influenzae [14]) was 2.2 µg/mL (≈ 6.3 µM), the MIC (Haemophilus influenzae [15]) was 230 µg/mL (≈ 658 µM) and the MIC (Haemophilus influenzae [16]) was 2.8 µg/mL (≈ 8.01 µM). The MIC (Haemophilus influenzae [17]) was 2.2 µg/mL (≈ 6.3 µM), the MIC (Haemophilus influenzae [18]) was 192 µg/mL (≈ 549 µM) and the MIC (Haemophilus influenzae [19]) was 2.7 µg/mL (≈ 7.73 µM). It also gave an MIC (Haemophilus influenzae [19]; Haemophilus influenzae, read-out: MIC) of 2.7 µg/mL (≈ 7.73 µM), an MIC50 (Haemophilus influenzae [3]) of 2 µg/mL (≈ 5.72 µM) and an MIC90 (Haemophilus influenzae [3]) of 8 µg/mL (≈ 22.9 µM). For the same compound, the MIC50 (Haemophilus influenzae [4]) was 1 µg/mL (≈ 2.86 µM), the MIC90 (Haemophilus influenzae [4]) was 1 µg/mL (≈ 2.86 µM) and the MIC (Haemophilus influenzae [20]) was 2 µg/mL (≈ 5.72 µM). It also gave an MIC (Haemophilus influenzae [21]) of 2.8 µg/mL (≈ 8.01 µM), an MIC (Haemophilus influenzae [22]) of 512 µg/mL (≈ 1470 µM) and an MIC (Haemophilus influenzae [23]) of 2.8 µg/mL (≈ 8.01 µM). For the same compound, the MIC (Haemophilus influenzae [24]) was 2.2 µg/mL (≈ 6.3 µM), the MIC (Haemophilus influenzae [25]) was 208 µg/mL (≈ 595 µM) and the MIC (Haemophilus influenzae [26]) was 2.8 µg/mL (≈ 8.01 µM). It also gave an MIC (Haemophilus influenzae [27]) of 5.3 µg/mL (≈ 15.2 µM), an MIC50 (Haemophilus influenzae [5]) of 128 µg/mL (≈ 366 µM) and an MIC90 (Haemophilus influenzae [5]) of 256 µg/mL (≈ 733 µM). For the same compound, the MIC (Haemophilus influenzae [28]) was 208 µg/mL (≈ 595 µM), the MIC (Haemophilus influenzae [29]) was 288 µg/mL (≈ 824 µM) and the MIC (Haemophilus influenzae [30]) was 208 µg/mL (≈ 595 µM).
